Key:
[1] = test system: Human immunodeficiency virus 1; assay: Antiviral activity against Human immunodeficiency virus 1 3B infected in MT4 cells assessed as protection against virus-induced cytopathic effect measured 5 days post infection by MTT assay; type: functional, organism-based; details: MT4, 120 h
Outline: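 MT-4 cells resuspended at 6×10^5 cells/mL, infected with HIV-1 IIIB at 100-300 CCID50. Serial five-fold compound dilutions were run in triplicate wells. Viability was read by MTT reduction at 540 and 690 nm five days after infection, using the median OD of two or three wells. EC50 is the concentration giving 50% protection from viral cytopathicity.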

[2] = target: Human immunodeficiency virus type 1 reverse transcriptase (Human immunodeficiency virus 1, UniProt Q72547); assay: Inhibition of HIV-1 BH10 reverse transcriptase RNase H activity expressed in Escherichia coli using [32P]-labeled template primer 31Trna/21P as substrate pretreated for 5 mins followed by substrate addition by polyacrylamide gel electrophoresis method
Outline: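 Wild-type HIV-1 BH10 RT (20-40 nM) was preincubated with compound for 5 min at 37 °C in 50 mM Tris-HCl pH 8.0, 50 mM NaCl, 5 mM MgCl2, 5% DMSO. Reaction was started with 25 nM 5'-32P-labeled 31Trna/21P and run 20 s at 37 °C. Cleavage products were resolved on denaturing PAGE and quantified by phosphorimaging. IC50 came from dose-response curves over 0.2-100 μM.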

[3] = Cytotoxicity against human MT4 cells after 5 days by MTT assay; type: cell-based
Outline: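 Mock-infected MT-4 cells at 6×10^5 cells/mL were set up in triplicate wells alongside the infected series, with serial five-fold compound dilutions. Viability was measured by MTT at 540 and 690 nm after five days, using the median OD of two or three wells. CC50 is the concentration reducing viability of mock-infected cells by 50%.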

[4] = target: Human immunodeficiency virus type 1 integrase (Human immunodeficiency virus 1, UniProt Q7ZJM1); assay: Inhibition of recombinant HIV1 integrase strand transfer activity using biotin-labeled double-stranded HIV-1 LTR U5 donor DNA substrate pretreated for 5 mins followed by substrate addition and measured after 30 mins by ELISA
[5] = test system: Human immunodeficiency virus 1; assay: Selectivity ratio of IC50 for HIV-1 BH10 reverse transcriptase RNase H activity to IC50 for recombinant HIV1 integrase strand transfer activity
Outline: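 Ratio of RNase H IC50 to IN IC50. The RNase H IC50 came from the gel-based cleavage assay. The IN IC50 came from an ELISA strand-transfer assay: biotinylated LTR U5 donor DNA on streptavidin plates, full-length recombinant IN added, compound for 5 min at room temperature, then target DNA for 30 min at 37 °C. Products were detected with HRP antibody, TMB and A450.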

Sequence of Human immunodeficiency virus type 1 integrase (Q7ZJM1 whole entry): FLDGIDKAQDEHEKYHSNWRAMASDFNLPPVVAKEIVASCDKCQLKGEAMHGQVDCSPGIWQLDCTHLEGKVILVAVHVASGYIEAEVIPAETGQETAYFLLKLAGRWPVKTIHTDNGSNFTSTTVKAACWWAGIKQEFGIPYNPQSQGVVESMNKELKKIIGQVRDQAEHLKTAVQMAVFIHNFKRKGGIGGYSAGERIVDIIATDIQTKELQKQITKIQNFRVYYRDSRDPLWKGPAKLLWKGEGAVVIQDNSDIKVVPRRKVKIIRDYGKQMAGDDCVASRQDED

Compound | EC50 [1] | IC50 [2] | CC50 at 120 h [3] | IC50 [4] | Ratio IC50 [5]
COC(=O)c1c(Nc2ccc(-c3ccccc3)cc2)c2nccnc2n(O)c1=O | > 7 µM | 5.25 µM | 7 µM | > 25 µM | –
Cc1nnc(C(=O)NC(C)(C)c2nc(C(=O)NCc3ccc(F)cc3)c(O)c(=O)n2C)o1 | 0.0117 µM | – | > 56.2 µM | – | –
COC(=O)c1c(Nc2ccc(-c3cccc(C#N)c3)cc2)c2nccnc2n(O)c1=O | > 5.68 µM | 13.3 µM | 5.68 µM | > 25 µM | –
COC(=O)c1c(Nc2ccc3ccccc3c2)c2nccnc2n(O)c1=O | > 7.15 µM | 5.11 µM | 7.15 µM | 6.74 µM | 0.76
COC(=O)c1c(Nc2cccc(-c3ccc(OC)c(OC)c3)c2)c2nccnc2n(O)c1=O | > 1.32 µM | 4.72 µM | 1.32 µM | 0.22 µM | 21.4
COC(=O)c1c(Nc2cccc(-c3cccc(C#N)c3)c2)c2nccnc2n(O)c1=O | > 1.16 µM | 4.02 µM | 1.16 µM | 0.25 µM | 16.1
COC(=O)c1c(Nc2cccc3ccccc23)c2nccnc2n(O)c1=O | > 1.38 µM | 4.3 µM | 1.38 µM | > 25 µM | –
COC(=O)c1c(Nc2ccc(-c3cncnc3)cc2)c2nccnc2n(O)c1=O | > 8.04 µM | 3.24 µM | 8.04 µM | 1.49 µM | 2.17
COC(=O)c1c(Nc2cccc(-c3cncnc3)c2)c2nccnc2n(O)c1=O | > 5.89 µM | 1.85 µM | 5.89 µM | 10.8 µM | 0.17
COC(=O)c1c(Nc2ccc(-c3ccc(C#N)cc3)cc2)c2nccnc2n(O)c1=O | > 0.34 µM | 1.77 µM | 0.34 µM | 1.18 µM | 1.5
COC(=O)c1c(Nc2ccc(-c3ccc(OC)c(OC)c3)cc2)c2nccnc2n(O)c1=O | > 1.47 µM | 5.9 µM | 1.47 µM | > 25 µM | –
COC(=O)c1c(Nc2cccc(-c3ccc(C#N)cc3)c2)c2nccnc2n(O)c1=O | > 1.19 µM | 5.56 µM | 1.19 µM | 22.8 µM | 0.24
CC(C)c1ccc(O)c(=O)c(O)c1 [BETA-THUJAPLICINOL] | – | 2.5 µM | – | – | –
